Test results: PMC9302452 (ACS Bio & Med Chem Au, 2022)

Experiments:
ERRα [1] = assay: Real-time PCR, transcriptional level of ERRα; format: cell-based; conditions: 5.0 μM, 24 h incubation
Method in brief: (§1)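 mRNA was quantified by real-time PCR with SYBR Premix Ex Taq under optimised conditions. Gene expression was normalised to Gapdh as the reference gene.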

ERRα [2] = target: T1, ERRα (Homo sapiens, UniProt P11474); assay: Cellular thermal shift assay; format: cell-based; conditions: HepG2 cells, concentration as low as 1.0 μM
T1 sequence (P11474 1-423): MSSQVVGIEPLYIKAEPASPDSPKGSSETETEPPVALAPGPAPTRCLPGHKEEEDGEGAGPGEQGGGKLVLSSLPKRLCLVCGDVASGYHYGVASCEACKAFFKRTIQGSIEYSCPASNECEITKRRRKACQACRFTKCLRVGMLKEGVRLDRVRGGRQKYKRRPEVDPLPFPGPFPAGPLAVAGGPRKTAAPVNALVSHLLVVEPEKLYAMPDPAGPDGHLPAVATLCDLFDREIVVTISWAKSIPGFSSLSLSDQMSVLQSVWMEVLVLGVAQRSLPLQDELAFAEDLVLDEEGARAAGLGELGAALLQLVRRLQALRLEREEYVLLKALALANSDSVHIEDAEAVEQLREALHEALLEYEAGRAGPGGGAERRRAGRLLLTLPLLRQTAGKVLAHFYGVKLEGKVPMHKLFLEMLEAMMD
Method in brief: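 HepG2 cells grown to ~90% confluence were exposed to DMSO or test compound (1.0 or 5.0 μM in fresh medium) for 4 h at 37 °C, 5% CO2. Cells were harvested, washed, resuspended in PBS, split into seven aliquots and heated at 48–60 °C for 3 min. They were then held 10 min at room temperature and freeze-thawed thrice in liquid nitrogen. Lysates were spun 30 min at 4 °C and soluble ERRα was assessed by SDS-PAGE/western blot.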

ERβ = assay: Expression of other nuclear hormone receptors: ERβ; format: cell-based; conditions: Figure S3
HFD-induced obese mice = assay: HFD-induced obese C57 mice, daily oral treatment for 4 weeks; format: in vivo, mouse
Method in brief: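 C57 mice were made obese on HFD for 8 weeks; low-fat-diet mice served as controls. They were then gavaged daily for 4 weeks with test compound (10 or 30 mg/kg) or PBS vehicle diluted in 0.5% CMC-Na. Body weight and fasting glucose were tracked during dosing. Mice were fasted overnight and killed, and livers were taken for kit-based CS activity, mtDNA and SYBR qPCR (Gapdh reference); n = 5.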

ERRβ = assay: Real-time PCR, transcriptional level of ERRβ; format: cell-based; conditions: 5.0 μM, 24 h incubation
Method in brief: as §1

[3] = system: glucose/insulin-induced HepG2-IR cells; assay: Oil red O lipid accumulation, glucose/insulin-induced HepG2-IR cells; format: cell-based; conditions: high glucose/high insulin HepG2-IR, 10.0 μM, 48 h
Method in brief: (§2)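 HepG2 steatosis models were induced two ways. Line 3 used DMEM with 10% FBS and 1% BSA plus palmitic (0.33 mM) and oleic (0.66 mM) acid, final 1.0 mM, for 24 h. Line 4 used high glucose and insulin. Cells received DMSO or 10.0 μM test compound for 48 h; Erra overexpression and shRNA knockdown served as controls. Cells were formaldehyde-fixed, stained with 0.5% oil red O in isopropanol for 30 min with hematoxylin counterstain, and lipid was quantified.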

PPARγ = assay: Expression of other nuclear hormone receptors: PPARγ; format: cell-based; conditions: Figure S3
ERRα [4] = target: T2, ERRα (Homo sapiens, UniProt P11474); assay: Transient transfection mammalian two-hybrid reporter gene assay; conditions: 5.0 μM, 24 h incubation, heterologous cell-based reporter assay
T2 sequence (P11474 193-421 limits assumed): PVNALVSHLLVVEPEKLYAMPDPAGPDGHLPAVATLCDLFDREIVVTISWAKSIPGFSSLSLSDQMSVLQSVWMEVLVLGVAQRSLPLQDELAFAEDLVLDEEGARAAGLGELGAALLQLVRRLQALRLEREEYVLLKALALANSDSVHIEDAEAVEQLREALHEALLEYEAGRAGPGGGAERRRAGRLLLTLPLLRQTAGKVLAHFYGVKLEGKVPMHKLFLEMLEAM
T2 sequence (Q9UBK2 1-798 partner): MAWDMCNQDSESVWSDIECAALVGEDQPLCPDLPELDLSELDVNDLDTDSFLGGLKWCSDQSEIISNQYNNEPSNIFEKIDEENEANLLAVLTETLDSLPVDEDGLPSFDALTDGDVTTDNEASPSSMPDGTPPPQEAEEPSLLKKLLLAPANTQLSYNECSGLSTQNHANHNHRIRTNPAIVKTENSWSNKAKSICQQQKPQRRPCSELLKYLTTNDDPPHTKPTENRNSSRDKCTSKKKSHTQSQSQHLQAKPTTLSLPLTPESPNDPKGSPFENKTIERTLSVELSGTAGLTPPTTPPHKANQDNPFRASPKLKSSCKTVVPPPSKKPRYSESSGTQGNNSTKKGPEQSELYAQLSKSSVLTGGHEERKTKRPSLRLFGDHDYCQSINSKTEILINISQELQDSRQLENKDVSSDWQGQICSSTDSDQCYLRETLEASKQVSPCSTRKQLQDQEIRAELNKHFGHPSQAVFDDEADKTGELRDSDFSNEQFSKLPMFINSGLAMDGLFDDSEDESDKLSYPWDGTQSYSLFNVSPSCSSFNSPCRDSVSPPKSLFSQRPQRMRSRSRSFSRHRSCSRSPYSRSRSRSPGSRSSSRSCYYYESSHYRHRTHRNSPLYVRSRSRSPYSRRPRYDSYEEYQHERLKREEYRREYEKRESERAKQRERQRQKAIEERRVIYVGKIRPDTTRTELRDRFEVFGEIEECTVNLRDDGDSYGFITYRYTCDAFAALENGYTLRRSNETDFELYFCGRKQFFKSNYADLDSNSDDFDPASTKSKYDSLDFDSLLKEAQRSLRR
Method in brief: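 HEK293T cells were seeded at 10,000/well in DMEM with 10% FBS. After 18–24 h they were lipofected with GAL4-DBD-ERRα-LBD (0.5 ng), pcDNA-PGC-1α (0.5 ng), pFR reporter (25 ng) and pRL-TK Renilla control (3.0 ng). Test compound was added at 5.0 μM 6 h post-transfection for a further 24 h, and firefly/Renilla luciferase was read by dual-luciferase assay.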

[5] = system: ERRα target genes in HepG2-IR cells; assay: Expression of ERRα and target genes in HepG2-IR cells; format: cell-based
Errα-LKO mice = Errα-LKO mice on HFD treated with compound; format: in vivo, mouse; conditions: 30 mg/kg body weight
Method in brief: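 Liver-specific Errα knockout mice came from crossing Errα-floxed with albumin-Cre mice. They were fed HFD for 8 weeks, then gavaged daily for 4 weeks with test compound (30 mg/kg) or PBS vehicle diluted in 0.5% CMC-Na. For IGTT, overnight-fasted mice received 1.0 g/kg glucose i.p. For ITT, 6 h-fasted mice received 0.5 U/kg human insulin i.p. Tail-vein glucose was read by glucometer. Liver glucose uptake was also measured; n = 5.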

ERγ = assay: Expression of other nuclear hormone receptors: ERγ; format: cell-based; conditions: Figure S3
[6] = Tissue distribution after oral administration; format: in vivo; conditions: male, SD, rat, 30 mg/kg
Method in brief: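 Male SD animals received a single oral gavage of test compound at 30 mg/kg in 0.5% CMC-Na. Blood and tissues were collected at 0.25, 0.5, 2 and 4 h, with 3 animals per time point. Heparinised blood was centrifuged and plasma stored at −80 °C. Plasma and tissue concentrations were measured by LC/MS and expressed as tissue-to-plasma ratios.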

ERα = assay: Expression of other nuclear hormone receptors: ERα; format: cell-based; conditions: Figure S3
ERRα [7] = target: T1, ERRα; assay: AAB-Luc cells stably expressing ERRα luciferase reporter; format: cell-based
Method in brief: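 HEK293T cells were stably transduced at MOI 7 with a lentiviral AAB-GFP-Luc reporter. AAB is the ERRα response element, and the vector carries GFP and luciferase markers. The ERRα luciferase reporter read-out was multiplexed with a cell-viability assay. Test compounds were screened in three independent experiments.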

[8] = system: ERRα-targeted genes MCAD, PDK4, ATP5β; assay: Quantitative real-time PCR of ERRα-targeted genes; format: cell-based
Method in brief: as §1

[9] = system: FFA-induced HepG2-IR cells; assay: Oil red O lipid accumulation, FFA-induced HepG2-IR cells; format: cell-based; conditions: palmitic acid (FFA) HepG2-IR, 10.0 μM, 48 h
Method in brief: as §2

[10] = Pharmacokinetics in SD rats; format: in vivo, rat
Method in brief: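 Male Sprague–Dawley rats were dosed with test compound i.v. at 2.0 mg/kg or by oral gavage at 10 mg/kg. The formulation was 5% DMSO/95% hydroxypropyl-β-cyclodextrin (20% w/v) at 1 mg/mL. Orbital-sinus blood was drawn into heparin at 5, 15 and 30 min and at 1, 2, 4, 6, 8 and 24 h. Plasma was stored at −80 °C and quantified by LC/MS, and PK parameters were calculated.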

ERRα-LBD = target: T3, ERRα-LBD (Homo sapiens, UniProt P11474); assay: AlphaScreen assay, interaction of ERRα-LBD with PGC1α peptide; format: binding
T3 sequence (P11474 193-421 limits assumed): T2 sequence (P11474 193-421 limits assumed)
Method in brief: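 AlphaScreen used a hexahistidine detection kit with 200 nM His-tagged ERRα-LBD and 50 nM biotinylated PGC1α cofactor peptide, plus donor and acceptor beads. Buffer was 50 mM MOPS, 50 mM NaF, 0.05 mM CHAPS and 0.1 mg/mL BSA at pH 7.4. Test compound was added as a serial dilution series, and EC50 was derived from enhancement of the LBD–peptide interaction.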

HepG2-IR cells [11] = assay: Glucose uptake assay in HepG2-IR cells; format: cell-based
Method in brief: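 HepG2-IR cells were starved 2 h in serum-free medium, then washed in glucose-free KRPH buffer (HEPES, pH 7.4, 0.2% fatty-acid-free BSA). They were incubated 30 min in KRPH with 5.0 μM test compound, 5 mM D-glucose and 2-deoxy-D-[3H]glucose. After ice-cold PBS washes, cells were lysed in 0.5 M NaOH/0.1% SDS and neutralised with HCl. Uptake was read by liquid scintillation counting.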

ERRγ = assay: Real-time PCR, transcriptional level of ERRγ; format: cell-based; conditions: 5.0 μM, 24 h incubation
Method in brief: as §1

HepG2-IR cells [12] = assay: Fatty acid oxidation assay in HepG2-IR cells; format: cell-based
Method in brief: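 Insulin-resistant HepG2 (HepG2-IR) cells were treated with test compound or vehicle for 24 h. They were then incubated 1.5 h at 37 °C with 0.2 mM L-carnitine and 200 μM [14C(U)]palmitate (0.1 μCi/mL), compound still present. Released CO2 was trapped on methylbenzylamine/methanol-soaked paper after acidifying with 6 M HCl. Acid-soluble products in the supernatant were also counted by scintillation. Values were normalised to protein (BCA) from parallel wells.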

[13] = 10 and 30 mg/kg/day oral, 4 weeks
[14] = abdominal adipose tissue/plasma
[15] = male, Sprague-Dawley, rat, plasma, po, 10 mg/kg

COc1ccc2c(=O)n(C)c(-c3ccccc3)nc2c1 [Compound 7, 7-methoxy-3-methyl-2-phenyl quinazolin-4(3H)-one]
Elevation of transcriptional level of ERRα (ERRα [1]): approximately 2.5 fold
Thermal degradation of ERRα (ERRα [2]): obviously inhibited thermal degradation of ERRα
Expression of ERβ (ERβ): not obviously affected
Body weight (HFD-induced obese mice; [13]): did not obviously affect body weight
Glucose tolerance (IGTT) (HFD-induced obese mice; [13]): improved glucose tolerance
Insulin resistance (ITT) (HFD-induced obese mice; [13]): improved glucose tolerance and insulin resistance
Fasting glucose levels (HFD-induced obese mice; 10 and 30 mg/kg/day oral, 4 weeks, vs vehicle): decreased fasting glucose levels
Plasma FFA (HFD-induced obese mice; HFD-elevated level): attenuated
Plasma TC (HFD-induced obese mice; HFD-elevated level): attenuated
Plasma TG (HFD-induced obese mice; HFD-elevated level): attenuated
Plasma insulin (HFD-induced obese mice; HFD-elevated level): attenuated
Transcription of Errα and target genes (Pdk4, Atp5β, Pgc1α) in mouse liver (HFD-induced obese mice; both 10 and 30 mg/kg): significantly elevated transcription
Expression of FFA oxidation genes Mcad and Cpt1a in liver (HFD-induced obese mice; compound-treated group): obviously enhanced
Food intake (HFD-induced obese mice; compound-treated vs PBS-fed mice): similar
Serum ALT level (HFD-induced obese mice; daily oral): dampened
Serum AST level (HFD-induced obese mice; daily oral): dampened
Hepatic steatosis (Oil red O and HE staining) (HFD-induced obese mice; daily oral, both 10 and 30 mg/kg): potently mitigated hepatic steatosis
CS activity (HFD-induced obese mice; liver): higher CS activity
Copy number of mitochondrial DNA (HFD-induced obese mice; liver): elevated
Fatty acid oxidation (HFD-induced obese mice; liver tissue): higher
Protein levels of AOX1, Cytochrome C, SDH, CPT1A (HFD-induced obese mice; liver, western blot): elevated
Oxygen consumption (HFD-induced obese mice; metabolic cage): elevated oxygen consumption
Protein levels of ERRα, PDK4, MCAD, ATP5β in liver (HFD-induced obese mice; western blot): significantly increased protein levels
Akt signaling pathways in the liver (p-Akt/total Akt) (HFD-induced obese mice; western blot of liver tissue): significantly sensitized Akt signaling pathways
Effect on transcriptional level of ERRβ (ERRβ): did not display an obvious effect
Lipid accumulation (oil red O) [3]: significantly alleviated lipid accumulation
Expression of PPARγ (PPARγ): not obviously affected
ERRα-driven luciferase activity (ERRα [4]): effectively improved the ERRα-driven luciferase activity
Expression of ERRα target genes including Errα [5]: increased by the molecule in a dose-dependent manner
Effects on systemic and liver insulin resistance in Errα-LKO mice (Errα-LKO mice): almost completely abolished
Expression of ERγ (ERγ): not obviously affected
Kp at 0.25 h [6, 14]: 7.4
Kp at 0.5 h [6, 14]: 30.1
Kp at 2 h [6, 14]: 22.8
Kp at 4 h [6, 14]: 235
Kp at 0.25 h ([6]; liver/plasma): 58.9
Kp at 0.5 h ([6]; liver/plasma): 39.8
Kp at 2 h ([6]; liver/plasma): 28.6
Kp at 4 h ([6]; liver/plasma): 47.4
Expression of ERα (ERα): not obviously affected
EC50 (ERRα [7]): 2.7 µM
mRNA levels of ERRα downstream genes (MCAD, PDK4, ATP5β) [8]: dose-dependently elevated mRNA levels
Lipid accumulation (oil red O) [9]: significantly alleviated lipid accumulation
Maximum plasma concentration ([10]; SD rat, PO 10 mg/kg): 2.0 ± 0.45 µM
F (oral bioavailability) ([10]; SD rat, PO 10 mg/kg vs IV 2 mg/kg, printed on the IV line of Table S1): 9.0%
Cmax [10, 15]: 531 ± 120 ng/mL
Tmax [10, 15]: 15 min
AUC(0-inf) ([10]; male, Sprague-Dawley, rat, plasma, po, 10 mg/kg, AUC(0-∞), SD rat, PO 10 mg/kg): 383 ± 110 ng·h/mL
EC50 (ERRα-LBD): 0.086 µM
Glucose uptake (HepG2-IR cells [11]): significantly enhanced
Effect on transcriptional level of ERRγ (ERRγ): did not display an obvious effect
Fatty acid oxidation (HepG2-IR cells [12]): significantly enhanced
